Fewer inactive variants are shown than the library holds.
B1: tRNA (parent)
chain: GUUCCGUUGGCGUAAUGGUAACGCGUCUCCCUCCUAAGGAGAAGACUGCGGGUUCGAGUCCCGUACGGAACG

Variants of: B1
Experiment: yeast fitness relative to wild type (ratio to wild type); higher = fitter; tRNA-Arg(CCU), competitive growth, 37 C, YPD
Method in brief: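 Variants of the tRNA-Arg(CCU) gene, chemically synthesised with a 3% per-site mutation rate at 69 sites, were placed at the native genomic locus in Saccharomyces cerevisiae. The pooled strains were competed in YPD at 37°C for 24 hours in six parallel replicates. Gene amplicons from the start population and from each end population were read by 100-nucleotide paired-end sequencing. Darwinian fitness relative to wild type came from changes in genotype frequencies; genotypes needed ≥ 100 starting reads, and estimates < 0.5 were set to 0.5.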

| Variant | yeast fitness |
| --- | --- |
| GUUACGUUGGCGUAAUGGUAACGCGUCUCCCUCCUAAGGAGAAGACUGCGGGUUCGAGUCCCGUACGUGACG | 0.705 |
| GUUACGAUGGCGUGAUCGUAACGCGUCUCCCUCCUAAGGAGAAGACUGCGGGUUCGAGUCCCGUACGGAACG | ≤ 0.5 |
| GUUACGAUGGCGUGAUCGUAACGCGUCUCCCUCCUAAGGAGAAGACUGCGGGUUCAAGUCCUGUACGGAACG | ≤ 0.5 |
| GUUACGAUGGCGUAAUGGUUACGCGUGUUCCUCCUAAGGAGAAGACUGCGGGUUCGAGUCCGGUACGGAACG | 0.549 |
| GUUACGAUGGCGUAAUGGUAACGCGUCUCCAUCCUAAGGAGAAGACUGCGGGUUAGAGUCCCGUACGGAACG | 0.717 |
| GUUACGAUGGCGUAAUGGUAACGCGUCUCCAUCCUAAGGAGAAGACUGCGGGUACGAGUCCCGUACGGAACG | ≤ 0.5 |
| GUUACGAUGGCGUAAUGGUAACGCGUCUCCCUCCUAAGGAGAAGAUUGCGGGUUCGAGUCCCGUACGGAACG | ≤ 0.5 |
| GUUACGAAGGCGUAAUGGUAACGCGUCUCCCUCCUAAGGAGAAGAAUACGGGUUCGAGUCCCGGACGGAACG | ≤ 0.5 |
| GUUACGAGGGCGUAAUGGUAACGCGUCUCCCUCCUAAGGAGAAGACUGCGGGUUCGAGUCCCGUACGGAACG | ≤ 0.5 |
| GUUACGAUGGCGAAAUGGUAACGCGUCUCACUCCUAAGGAGAAGACUGCGGGUUCGAGUCCCGCACGGAACG | 0.56 |
| GUUACGAUGGCGUAAUGGUAACGCGUCUCCCUCCCAAGGAGAAGACUGCGGGUUCGAGUCCCGUACGGAACG | ≤ 0.5 |
| GUUACGCUGGCGUAAUGGUACUGCGUCUCCCUCCUAAGGAGAAGACUGCCGGUUCGAGUCCCGUACGGAUCG | ≤ 0.5 |
| GUUACGCUGGCGUAAUGGUAACGGGUCUCCCUCCUAAGGAGAAGACUGCGGGUUCGAGUCACGUAUGGAACG | ≤ 0.5 |
| GUUACGGUGGCGUAAUGGUAACGCGUUUCCCUCCUAAGGAGAAGCCUGCGGGUUCGAGUCCCGUACGGAACG | ≤ 0.5 |
| GUUACGGUGGCCUAAUGGUAACGCGUCUCCCUCCUAAGGAGAAGACUGCGGGUUCGAGUCCCGUACGGAACG | 0.549 |
| GUUACGGUGGCCUAAUGGUAACGCGUCUCCCUCCUAAGGAGAAGACUGCGGGUUCGAGUUCGGUACGGAACG | ≤ 0.5 |
| GUUACGUAGGCGUAAUGGUAACGCGUCUCCCUCCUAAGGAGAAGACUGCGGGUUCGAGUCCCGUACGGAACG | 0.694 |
| GUUACGUAGGCGUAAUGGUAACGUGUCUCCCUCCUAAGGAGAAGACUGCGGGUUCGAGUCCCGUACGGAACG | ≤ 0.5 |
| GUUACGUAGGCGUAAUGAUAACGCGUUUCCCUCCUAAGGAGAAGUCUGCGGGUUCGAGUCCCGUACGGAACG | ≤ 0.5 |

| Variant | yeast fitness |
| --- | --- |
| GUUACGUCGGCGUAAUGGUAACGCGUCUCCCUCCUAAGGAGAAGACUGCGGGUUCGAGUCCCGUACGGAACG | 0.887 |
| GUUACGUCGGCGUUAUGGUCACGCGUCGCCCUCCUAAGGAGAAGACUGCGGGUUCGAGUCCCGUACGGAACG | 0.54 |
| GUUACGUCGACGUAAUGGUAACGCGUCUCCCUCCUAAGGAGCAGACUGCGGGUUCGAGUCCCGUACGGAACG | ≤ 0.5 |
| GUUACGUCGGCGUAAUGGUAACGCGUCUCCCUCCUAAGGAGAAGACCGCGGGUUCGAGUCCCGUACGGAACG | 0.579 |
| GUUACGUCGGCGUAAUGGUAACGCGUCUCCCUCCUAAGGAGAAGACUGCGGGUUCGAGACCCGUACGGAACG | ≤ 0.5 |
| GUUACGUGGGCGUUAUGGUAACGCGUCUCCCUCCUAAGGAGAAGACUGCGGGUUCGAGUCCCGUACGGAACG | 0.524 |
| GUUACGUGGGCGUAAUGGUAACGCGUCUCCCUCCUAAGGACAAGGCUGCGGGUUCGAGUCCCGUACGGAACG | 0.703 |
| GUUACGUGGGCGUAAUGGUAACGCGUCUCCCUCCUAAGGAGAAGACUGCGGGUUCGAGUCCCGCACGGAACG | 0.545 |
| GUUACGUUGGCGAAAUGGUAACGCGUCUCCCUCCUAAGGAGAAGACUGCGGGUUCGAGUCCCGUACGGAGCG | ≤ 0.5 |
| GUUACGUUGGCGAAAUGAUAACGCGUCUCCCUCCUAAGGAGAAGACUGCGGGUUCGAGUCCCGUACGCAACG | ≤ 0.5 |
| GUUACGUUGGCGAAAUGGUAACGCGUCUCCCUCCUAAGGAGAAGACUGCAGGUUCGAGUCCCGUACGGAACG | 0.613 |
| GUUACGUUGGCGAAAUGGUAACGCGUCUCCCUCCUAAGGAGAAGACUGCGGGUUCGAGUCCCAUACGGAACG | ≤ 0.5 |
| GUUACGUUGGCGCAAUGGUCACGCGUCUCCCUCAUAAGCAGAUGACUGCGGGUUCGAGUCCCGUACGGAACG | ≤ 0.5 |
| GUUACGUUGGCGCAAUGGUAACGCGUCUCCGUCCUAAGGAGAACACUGCGGAUUCGAAUCCCGUACGGAACG | ≤ 0.5 |
| GUUACGUUGGCGCAAUGGUAACGCGUCACCCUCGUAAGGAGAAGACUGCGGGUUCGAGUCCCGUACGGAACG | ≤ 0.5 |
| GUUACGUUGGCGGAAUGGUAACGCGUCUCCCGCCUAAGGAGAAGACUGCGGGUUUGAGUCCCCUACGGAACG | ≤ 0.5 |
| GUUACGUUGGCGUAAAGGUAACGCGUCUCCCUCCUAAGGAGAAGACUGCGGGUUCGAGUCCCGUACGGAACG | 0.823 |
| GUUACGUUGGCGUAAAGGUAACGCGUCUGCCCCCUAAGGAGAAGACUGCGGGUUUGAGUCCCGUAUGGAACG | ≤ 0.5 |
| GUUACGUUGGCGUAACGGUAACGCGUCUCCCUCCUAAGGAGAAGACUGCGGGUUCGAGUCCCGUACGGAACG | 0.702 |

— the RNAGym collection of RNA variant scans (doi:10.1126/science.aae0568)
